Assay results from ChEMBL document CHEMBL1138361, “4-acyl-1-(4-aminoalkoxyphenyl)-2-ketopiperazines as a novel class of non-brain-penetrant histamine H3 receptor antagonists” (J Med Chem, 2007).
Each block holds one compound with its values, some of them ahead of it.

Key:
[1] = Partition coefficient, log D at pH 7.4; assay type: physicochemical; conditions: octanol/water
How it was run: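 Compound in phosphate buffer was shaken with buffer-saturated octanol (3 × 50 inversions). Phases were separated by centrifugation at 300g for 15 min. Both phases were quantified by HPLC, and log D was calculated from peak areas normalized to injection volume.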

[2] = Ratio of drug level in brain to blood in CD Sprague-Dawley rat at 1 mg/kg, iv after 5 mins; assay type: ADME, organism-based; design: dose 1 mg/kg, route intravenous; conditions: brain and blood
How it was run: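 Male CD Sprague-Dawley rats were dosed iv in DMSO-PEG 200-water (5:45:50). Blood and brain were collected 5 min postdose under terminal isoflurane anesthesia. Blood was protein-precipitated; brain was homogenized and extracted. Parent drug was quantified by LCMS/MS.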

[3] = Cmax in CD Sprague-Dawley rat at 3.0 mg/kg, po; assay type: ADME, organism-based; design: dose 3 mg/kg, route oral; conditions: in vivo
How it was run: (§1)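 Single iv and oral doses given to male CD Sprague-Dawley rats (1 mg/kg iv, 3 mg/kg po) and male Beagle dogs (1 mg/kg iv, 2 mg/kg po). Vehicle was a DMSO-PEG 200-water (5:45:50) solution. Serial and terminal blood samples were taken at time points up to 7, 12 or 24 h postdose.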

[4] = Cmax in CD Sprague-Dawley rat at 1.0 mg/kg, iv; assay type: ADME, organism-based; design: dose 1 mg/kg, route intravenous; conditions: in vivo; how it was run: as §1
[5] = Tmax in CD Sprague-Dawley rat at 3.0 mg/kg, po; assay type: ADME, organism-based; design: dose 3 mg/kg, route oral; conditions: in vivo; how it was run: as §1
[6] = Tmax in CD Sprague-Dawley rat at 1.0 mg/kg, iv; assay type: ADME, organism-based; design: dose 1 mg/kg, route intravenous; conditions: in vivo; how it was run: as §1
[7] = AUC in CD Sprague-Dawley rat at 3.0 mg/kg, po; assay type: ADME, organism-based; design: dose 3 mg/kg, route oral; conditions: plasma; how it was run: as §1
[8] = AUC in CD Sprague-Dawley rat at 1.0 mg/kg, iv; assay type: ADME, organism-based; design: dose 1 mg/kg, route intravenous; conditions: plasma; how it was run: as §1
[9] = Clearance in CD Sprague-Dawley rat at 1.0 mg/kg, iv; assay type: ADME, organism-based; design: dose 1 mg/kg, route intravenous; conditions: in vivo; how it was run: as §1
[10] = Volume of distribution in CD Sprague-Dawley rat at 1.0 mg/kg, iv; assay type: ADME, organism-based; design: dose 1 mg/kg, route intravenous; conditions: in vivo; how it was run: as §1
[11] = Half life in CD Sprague-Dawley rat at 1.0 mg/kg, iv; assay type: ADME, organism-based; design: dose 1 mg/kg, route intravenous; conditions: in vivo; how it was run: as §1
[12] = Oral bioavailability in CD Sprague-Dawley rat at 3.0 mg/kg, po; assay type: ADME, organism-based; conditions: in vivo; how it was run: as §1
[13] = Cmax in Beagle dog at 2.0 mg/kg, po; assay type: ADME, organism-based, Canis lupus familiaris; design: dose 2 mg/kg, route oral; conditions: in vivo; how it was run: as §1
[14] = Cmax in Beagle dog at 1.0 mg/kg, iv; assay type: ADME, organism-based, Canis lupus familiaris; design: dose 1 mg/kg, route intravenous; conditions: in vivo; how it was run: as §1
[15] = Tmax in Beagle dog at 2.0 mg/kg, po; assay type: ADME, organism-based, Canis lupus familiaris; design: dose 2 mg/kg, route oral; conditions: in vivo; how it was run: as §1
[16] = Tmax in Beagle dog at 1.0 mg/kg, iv; assay type: ADME, organism-based, Canis lupus familiaris; design: dose 1 mg/kg, route intravenous; conditions: in vivo; how it was run: as §1
[17] = AUC in Beagle dog at 2.0 mg/kg, po; assay type: ADME, organism-based, Canis lupus familiaris; design: dose 2 mg/kg, route oral; conditions: plasma; how it was run: as §1
[18] = AUC in Beagle dog at 1.0 mg/kg, iv; assay type: ADME, organism-based, Canis lupus familiaris; design: dose 1 mg/kg, route intravenous; conditions: plasma; how it was run: as §1
[19] = Oral bioavailability in Beagle dog at 2.0 mg/kg, po; assay type: ADME, organism-based, Canis lupus familiaris; conditions: in vivo; how it was run: as §1
[20] = Cmax in CD Sprague-Dawley rat at 2.9 mg/kg, po; assay type: ADME, organism-based; design: dose 2.9 mg/kg, route oral; conditions: in vivo
[21] = Tmax in CD Sprague-Dawley rat at 2.9 mg/kg, po; assay type: ADME, organism-based; design: dose 2.9 mg/kg, route oral; conditions: in vivo
[22] = AUC in CD Sprague-Dawley rat at 2.9 mg/kg, po; assay type: ADME, organism-based; design: dose 2.9 mg/kg, route oral; conditions: plasma
[23] = Oral bioavailability in CD Sprague-Dawley rat at 2.9 mg/kg, po; assay type: ADME, organism-based; conditions: in vivo
[24] = Clearance in Beagle dog at 1.0 mg/kg, iv; assay type: ADME, organism-based, Canis lupus familiaris; design: dose 1 mg/kg, route intravenous; conditions: in vivo; how it was run: as §1
[25] = Volume of distribution in Beagle dog at 1.0 mg/kg, iv; assay type: ADME, organism-based, Canis lupus familiaris; design: dose 1 mg/kg, route intravenous; conditions: in vivo; how it was run: as §1
[26] = Half life in Beagle dog at 1.0 mg/kg, iv; assay type: ADME, organism-based, Canis lupus familiaris; design: dose 1 mg/kg, route intravenous; conditions: in vivo; how it was run: as §1

logD [1]: -0.13
Structure (SMILES): C[C@@H]1CCCN1CCCOc1ccc(N2CCN(C(=O)c3ccc(F)cc3)CC2=O)cc1

logD [1]: -0.6
Structure (SMILES): C[C@H]1CCCN1CCCOc1ccc(N2CCN(C(=O)c3ccc(C#N)cc3)CC2=O)cc1

logD [1]: -0.45
Structure (SMILES): O=C(c1ccc(F)cc1F)N1CCN(c2ccc(OCCCN3CCCC3)cc2)C(=O)C1

logD [1]: -1.1
Structure (SMILES): O=C(c1cnn2cccnc12)N1CCN(c2ccc(OCCCN3CCCCC3)cc2)C(=O)C1

logD [1]: 0.95
Structure (SMILES): O=C(c1ccc(F)cc1F)N1CCN(c2ccc(OC3CCN(C4CCC4)CC3)cc2)C(=O)C1

logD [1]: 1.03
Structure (SMILES): O=C(c1cc(F)cc(F)c1)N1CCN(c2ccc(OC3CCN(C4CCCC4)CC3)cc2)C(=O)C1

logD [1]: 1.51
Kp at 5 min [2]: 0.4
Structure (SMILES): Cl.O=C(c1ccc(Cl)cc1)N1CCN(c2ccc(OC3CCN(C4CCC4)CC3)cc2)C(=O)C1

logD [1]: 0.88
Structure (SMILES): O=C(c1ccc(F)cc1)N1CCN(c2ccc(OC3CCN(C4CCCC4)CC3)cc2)C(=O)C1

logD [1]: -0.18
Structure (SMILES): C[C@H]1CCCN1CCCOc1ccc(N2CCN(C(=O)c3ccc(F)cc3)CC2=O)cc1

logD [1]: 0.12
Kp at 5 min [2]: 0.3
Cmax [3]: 155 ng/mL
Cmax [4]: 300 ng/mL
Tmax [5]: 3 h
Tmax [6]: 4.8 min
AUC [7]: 805 ng·h/mL
AUC [8]: 437 ng·h/mL
clearance [9]: 37 mL/min/kg
Vd [10]: 2.4 L/kg
half-life [11]: 1.5 h
bioavailability [12]: 61%
Cmax [13]: 400 ng/mL
Cmax [14]: 530 ng/mL
Tmax [15]: 0.75 h
Tmax [16]: 4.8 min
AUC [17]: 3090 ng·h/mL
AUC [18]: 1570 ng·h/mL
bioavailability [19]: 86%
Structure (SMILES): O=C(c1ccc(F)cc1)N1CCN(c2ccc(OCCCN3CCCCC3)cc2)C(=O)C1.O=CO

logD [1]: 0.96
Structure (SMILES): O=C(c1ccc(F)cc1F)N1CCN(c2ccc(OC3CCN(C4CCCC4)CC3)cc2)C(=O)C1

logD [1]: -1.22
Structure (SMILES): CS(=O)(=O)c1cccc(C(=O)N2CCN(c3ccc(OCCCN4CCCCC4)cc3)C(=O)C2)c1

logD [1]: 0.48
Structure (SMILES): Cc1ccc(C(=O)N2CCN(c3ccc(OCCCN4CCCCC4)cc3)C(=O)C2)cc1

logD [1]: 0.9
Cmax [4]: 337 ng/mL
Tmax [6]: 4.8 min
AUC [8]: 837 ng·h/mL
clearance [9]: 18 mL/min/kg
Vd [10]: 2.5 L/kg
half-life [11]: 2 h
Cmax [20]: 91 ng/mL
Tmax [21]: 2 h
AUC [22]: 760 ng·h/mL
bioavailability [23]: 35%
Structure (SMILES): Cl.O=C(c1ccc(F)cc1)N1CCN(c2ccc(OC3CCN(C4CCC4)CC3)cc2)C(=O)C1

logD [1]: -0.39
Structure (SMILES): N#Cc1ccc(C(=O)N2CCN(c3ccc(OCCCN4CCCCCC4)cc3)C(=O)C2)cc1

logD [1]: -0.02
Structure (SMILES): C[C@@H]1CCCN1CCCOc1ccc(N2CCN(C(=O)c3cc(F)cc(F)c3)CC2=O)cc1

logD [1]: -1.6
Structure (SMILES): O=C(c1ccncc1)N1CCN(c2ccc(OCCCN3CCCCC3)cc2)C(=O)C1

logD [1]: 0.2
Structure (SMILES): O=C(c1cc(F)cc(F)c1)N1CCN(c2ccc(OCCCN3CCCCC3)cc2)C(=O)C1

logD [1]: -0.64
Structure (SMILES): CC(C)N1CCC(Oc2ccc(N3CCN(C(=O)c4ccc(C#N)cc4)CC3=O)cc2)CC1

logD [1]: -0.13
Structure (SMILES): C[C@H]1CCCN1CCCOc1ccc(N2CCN(C(=O)c3ccc(F)cc3F)CC2=O)cc1

logD [1]: 0.09
Structure (SMILES): C[C@H]1CCCN1CCCOc1ccc(N2CCN(C(=O)c3cc(F)cc(F)c3)CC2=O)cc1

Structure (SMILES): C[C@@H]1CCCN1CCCOc1ccc(N2CCN(C(=O)c3ccc(F)cc3F)CC2=O)cc1.O=CO
logD [1]: -0.08
Kp at 5 min [2]: 0.2
Cmax [3]: 109 ng/mL
Cmax [4]: 291 ng/mL
Tmax [5]: 4 h
Tmax [6]: 4.8 min
AUC [7]: 753 ng·h/mL
AUC [8]: 682 ng·h/mL
clearance [9]: 31 mL/min/kg
Vd [10]: 2 L/kg
half-life [11]: 1.1 h
bioavailability [12]: 48%
Cmax [13]: 734 ng/mL
Cmax [14]: 414 ng/mL
Tmax [15]: 4 h
Tmax [16]: 4.8 min
AUC [17]: 4800 ng·h/mL
AUC [18]: 2160 ng·h/mL
clearance [24]: 6.5 mL/min/kg
Vd [25]: 2.3 L/kg
half-life [26]: 4.3 h
bioavailability [19]: 100%

logD [1]: -0.59
Cmax [3]: 52 ng/mL
Cmax [4]: 729 ng/mL
Tmax [5]: 7 h
Tmax [6]: 4.8 min
AUC [7]: 441 ng·h/mL
AUC [8]: 1190 ng·h/mL
clearance [9]: 13 mL/min/kg
Vd [10]: 2.1 L/kg
half-life [11]: 1.8 h
bioavailability [12]: 7%
Structure (SMILES): C[C@@H]1CCCN1CCCOc1ccc(N2CCN(C(=O)c3ccc(C#N)cc3)CC2=O)cc1.O=CO

logD [1]: -0.38
Cmax [3]: 10 ng/mL
Tmax [5]: 4 h
AUC [7]: 67 ng·h/mL
Structure (SMILES): CS(=O)(=O)c1ccc(C(=O)N2CCN(c3ccc(OC4CCN(C5CCC5)CC4)cc3)C(=O)C2)cc1.O=CO
